ChEMBL document CHEMBL4396943, “The tetrahydroxanthone-dimer phomoxanthone A is a strong inducer of apoptosis in cisplatin-resistant solid cancer cells” (Bioorg Med Chem, 2019)
The source made the active and inactive calls. The calls are words filed in the database; no cut-off is given here.

Legend:
A2780cisR [1] = assay: Reduction of H2O2-induced ROS generation in human A2780cisR cells at 316 nM incubated for 18 hrs by H2DCFDA staining based flow cytometry; type: functional, cell-based
Summary of the method: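 Cells plated overnight in growth medium (approx. 150,000 cells/well), exposed to compound for 18 h. Then washed with PBS and moved to phenol red-free RPMI-1640 without FBS or antibiotics. Loaded with 10 µM H2DCF-DA, 30 min, 37 °C, dark. One aliquot then given 250 µM H2O2 for 1 h at 37 °C in the dark. DCF fluorescence read by flow cytometry; three independent experiments.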

KYSE-510 = assay: Antiproliferative activity against human KYSE-510 cells assessed as reduction in cell viability incubated for 72 hrs by MTT assay; type: functional, cell-based; details: KYSE-510, 72 h
Summary of the method: (§1)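 Cells seeded overnight in 96-well plates, then exposed to increasing concentrations (compound dissolved in DMSO, diluted in medium) for the stated time. MTT (5 mg/ml in PBS) added for 15 min, formazan dissolved in DMSO, absorbance read at 544 nm minus 690 nm background. IC50 = concentration giving 50% signal decrease. At least three independent experiments in triplicate.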

A2780 [2] = assay: Induction of apoptosis in human A2780 cells assessed as depolarization of mitochondrial membrane potential incubated for 2 hrs by TMRE staining based flow cytometry; type: functional, cell-based
Summary of the method: (§2)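 Cells seeded overnight; complete medium swapped for FBS-free medium just before treatment to avoid TMRE ester cleavage. Exposure to PXA for 1 h, 2 h or 24 h. TMRE staining 20 min, cells collected by trypsinisation, ΔΨm read by flow cytometry. Medium served as negative control, 20 µM CCCP as positive control. Mean ± SEM reported.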

J82 [3] = assay: Induction of apoptosis in cisplatin resistant human J82 cells assessed as depolarization of mitochondrial membrane potential incubated for 1 hr by TMRE staining based flow cytometry; type: functional, cell-based
Summary of the method: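 Cells seeded overnight; medium switched to FBS-free just before treatment to avoid TMRE ester cleavage. Exposure 1 h, 2 h or 24 h, then TMRE staining for 20 min. Cells trypsinized, centrifuged at 4 °C and read by flow cytometry. Medium as negative control, 20 µM CCCP as positive control. […]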

[4] = Potency index, ratio of cisplatin IC50 to compound IC50 for antiproliferative activity in human Cal27CisR cells assessed as reduction in cell viability incubated for 72 hrs by MTT assay; type: functional
Summary of the method: (§3)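 Cells seeded in 96-well plates overnight, exposed 72 h to increasing concentrations. MTT (5 mg/ml) added for 15 min, formazan dissolved in DMSO, absorbance read at 544 nm with 690 nm background subtracted. IC50 is the concentration reducing signal by 50%. Three independent experiments in triplicate. CisR sublines made by weekly intermittent cisplatin exposure for 24–30 weeks.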

A2780 [5] = assay: Induction of apoptosis in human A2780 cells assessed as increase in activation of caspase 3/7 at 10 uM incubated for 24 hrs by hoechst 33342 staining based fluorescence microscopy (reference value: 1.4%); type: functional
J82 [6] = assay: Induction of apoptosis in human J82 cells assessed as accumulation in subG1 phase at 5 uM incubated for 24 hrs by propidium iodide staining based flow cytometry relative to control; type: functional
Summary of the method: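 About 100,000 cells/well plated; after one day, treated 24 h. Cells lysed in hypotonic buffer (0.1% sodium citrate, 0.1% Triton X-100, 100 µg/ml propidium iodide) and kept overnight at 4 °C in the dark. Sub-G1 fraction measured by flow cytometry. Medium as control, cisplatin as positive control.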

[7] = Antiproliferative activity against human Cal27CisR cells assessed as reduction in cell viability incubated for 72 hrs by MTT assay; type: functional, cell-based; summary of the method: as §1
J82 [8] = assay: Induction of apoptosis in human J82 cells assessed as increase in activation of caspase 3/7 at 50 uM incubated for 24 hrs by hoechst 33342 staining based fluorescence microscopy (reference value: 1.1%); type: functional
J82 [9] = assay: Induction of apoptosis in cisplatin resistant human J82 cells assessed as accumulation in subG1 phase at 5 uM incubated for 24 hrs by propidium iodide staining based flow cytometry relative to control; type: functional
Summary of the method: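 Cells plated in 24-well plates (about 100,000/well) for one day, then treated 24 h. Where used, caspase inhibitor Q-VD-OPh (20 µM) was added 1 h before. Cells lysed in hypotonic buffer (0.1% sodium citrate, 0.1% Triton X-100, 100 µg/ml propidium iodide) overnight at 4 °C in the dark. Sub-G1 fraction read by flow cytometry. Medium control, cisplatin positive control.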

A2780cisR [10] = assay: Cell cycle arrest in human A2780cisR cells assessed as accumulation at G1 phase at 1 uM incubated for 24 hrs by propidium iodide staining based flow cytometry (reference value: 68.7%); type: functional
Summary of the method: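 After 24 h exposure, cells washed in ice-cold PBS. About 2 million cells fixed in cold 70% ethanol at −20 °C for at least 24 h. Stained with 0.1% Triton X-100, 200 µg/ml RNase A and 20 µg/ml propidium iodide in PBS, 15 min at 37 °C in the dark. DNA content read by flow cytometry with doublet discrimination. Medium as untreated control, paclitaxel as G2/M control. Three independent experiments.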

A2780 [11] = assay: Induction of apoptosis in human A2780 cells assessed as decrease in claspin expression at 5 uM incubated for 24 hrs by proteome profiler analysis; type: functional, cell-based
Summary of the method: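 A2780 cells treated 24 h with 5 µM, then apoptosis-related proteins read on an antibody array (Proteome Profiler human apoptosis array) per kit instructions.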

Homo sapiens = species on record: Homo sapiens; assay: Ratio of IC50 for induction of mitochondrial membrane depolarization in cisplatin resistant human J82 cells to IC50 for induction of mitochondrial membrane depolarization in human A2780cisR cells after 2 hrs by TMRE staining based flow cytometry; type: functional, cell-based; summary of the method: as §2
A2780cisR [12] = assay: Induction of apoptosis in human A2780cisR cells assessed as decrease in cIAP expression at 5 uM incubated for 24 hrs by proteome profiler analysis; type: functional, cell-based
Summary of the method: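 A2780 and A2780CisR cells treated 24 h with 5 µM PXA; apoptosis-related proteins profiled with a human apoptosis antibody array following kit instructions.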

A2780cisR [13] = assay: Induction of apoptosis in human A2780cisR cells assessed as increase in intracellular calcium level at 1 to 30 uM incubated for 30 mins by fluorimetry; type: functional, cell-based
Summary of the method: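 Cells seeded in 96-well plates overnight, washed twice with Krebs-HEPES buffer, loaded 1 h at 37 °C in the dark with Oregon Green BAPTA-1 AM (final 3 µM) and Pluronic F-127. Buffer replaced, PXA added, fluorescence at 544 nm recorded for 30 min, with or without 1 mM extracellular Ca2+. Three experiments, mean ± SEM.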

A2780 [14] = assay: Induction of apoptosis in human A2780 cells assessed as nuclear condensation by measuring reduced size and increased intensity of nuclei at 10 uM incubated for 24 hrs by hoechst 33342 staining based fluorescence microscopy; type: functional, cell-based
HCT-116 = assay: Potency index, ratio of cisplatin IC50 to compound IC50 for antiproliferative activity in human HCT116 cells assessed as reduction in cell viability incubated for 72 hrs by MTT assay; type: functional; summary of the method: as §3
MDA-MB-231 = assay: Potency index, ratio of cisplatin IC50 to compound IC50 for antiproliferative activity in cisplatin-resistant human MDA-MB-231 cells assessed as reduction in cell viability incubated for 72 hrs by MTT assay; type: functional; summary of the method: as §3

CC(=O)OC[C@]12Oc3c(-c4ccc(O)c5c4O[C@@]4(COC(C)=O)C(=C(O)C[C@@H](C)[C@H]4OC(C)=O)C5=O)ccc(O)c3C(=O)C1=C(O)C[C@@H](C)[C@H]2OC(C)=O [PHOMOXANTHONE A]
inhibition (A2780cisR [1]): inactive
IC50 (KYSE-510): 0.76 µM
Activity (A2780 [2]): Dose-dependent effect
IC50 (A2780 [2]; A2780, 2 h): 0.75 µM
Activity (J82 [3]): Dose-dependent effect
IC50 (J82 [3]; J82, 1 h): 3.12 µM
Ratio IC50 [4]: 2 - 10
Activity (A2780 [5]): 83%
Activity (J82 [6]): 53%
IC50 [7]: 5.62 µM
Activity (J82 [8]): 60%
Activity (J82 [9]): 35%
Activity (A2780cisR [10]): 72.7%
Activity (A2780 [11]): Active
Ratio IC50 (Homo sapiens): 3
Activity (A2780cisR [12]): Active
Activity (A2780cisR [13]): Active
Activity (A2780 [14]): Active
Ratio IC50 (HCT-116): 2 - 10
Ratio IC50 (MDA-MB-231): 2 - 10
